Results as given in publication PMC4899155 (Molecular pharmaceutics, 2016).

Assays:
Jurkat cells [1] = experiment: Intracellular calcium assay; format: cell-based, human
Jurkat cells [2] = experiment: IL-2 ELISA assay in PMA/PHA stimulated Jurkat cells; format: cell-based, human; conditions: for IL-2 secretion: PMA/PHA stimulated Jurkat cells
In short: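 Jurkat cells were kept in RPMI 1640 with L-glutamine and 10% FBS at 37°C, 5% CO2, about 10^6 cells/ml. […] After 15 min, a PHA (25 μg/mL)/PMA (1.25 μg/ml) mixture in PBS:DMSO (80:1) was added and cells were incubated 24 h at 37°C. Supernatant IL-2 was measured by human IL-2 ELISA.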

[3] = Metabolic stability in mouse liver microsomes; format: in vitro ADME
Ova S/C Balb/c mice [4] = experiment: Mucin volume density; format: in vivo, mouse
In short: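 Ova-sensitized/challenged Balb/c mice were dosed as single 20 mg/kg i.p. 40 min before analysis, twice-daily 20 mg/kg i.p. for 5 days, osmotic pump 20 mg/kg/day for 7 days, or dexamethasone 4 mg/kg daily for 8 days. Formalin-perfused lungs were cut into 5 μm paraffin sections and stained with periodic acid fluorescent Schiff. Mucin area in axial-bronchus epithelium per basement-membrane length was normalized to control and Ova groups (5-7 mice/group).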

[5] = Single dose pharmacokinetic study in mice; format: in vivo; conditions: 5 mg/kg i.p.
In short: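 Mice received a single 5 mg/kg i.p. dose of test compound in 10% DMSO, 40% propylene glycol and 50% PBS. Compound levels were followed over time in brain, lung and blood, with N = 3.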

[6] = Metabolic stability in human liver microsomes; format: in vitro ADME
α6β3γ2 GABAAR = conditions: at concentrations higher that 1 μM ref 27; cited from earlier work
α4β3γ2 GABAAR = α4β3γ2 GABAAR (Homo sapiens, UniProt P18507+P48169); conditions: α4β3γ2 ref 27; cited from earlier work
Sequence of α4β3γ2 GABAAR (P48169 36-554): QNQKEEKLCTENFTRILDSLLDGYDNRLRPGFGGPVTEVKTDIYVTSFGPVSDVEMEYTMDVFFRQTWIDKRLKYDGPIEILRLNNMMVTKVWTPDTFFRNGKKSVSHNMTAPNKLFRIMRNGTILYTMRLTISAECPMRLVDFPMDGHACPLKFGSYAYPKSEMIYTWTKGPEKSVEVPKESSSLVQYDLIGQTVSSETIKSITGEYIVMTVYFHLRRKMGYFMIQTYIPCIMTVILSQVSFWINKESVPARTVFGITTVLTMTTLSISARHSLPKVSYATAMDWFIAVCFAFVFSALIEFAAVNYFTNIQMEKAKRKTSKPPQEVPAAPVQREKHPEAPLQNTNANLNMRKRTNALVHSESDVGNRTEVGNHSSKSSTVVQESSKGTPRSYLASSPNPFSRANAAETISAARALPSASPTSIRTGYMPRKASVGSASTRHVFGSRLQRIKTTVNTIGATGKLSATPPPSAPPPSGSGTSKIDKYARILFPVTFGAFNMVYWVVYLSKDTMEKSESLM
Sequence of α4β3γ2 GABAAR (P28472 26-473 partner): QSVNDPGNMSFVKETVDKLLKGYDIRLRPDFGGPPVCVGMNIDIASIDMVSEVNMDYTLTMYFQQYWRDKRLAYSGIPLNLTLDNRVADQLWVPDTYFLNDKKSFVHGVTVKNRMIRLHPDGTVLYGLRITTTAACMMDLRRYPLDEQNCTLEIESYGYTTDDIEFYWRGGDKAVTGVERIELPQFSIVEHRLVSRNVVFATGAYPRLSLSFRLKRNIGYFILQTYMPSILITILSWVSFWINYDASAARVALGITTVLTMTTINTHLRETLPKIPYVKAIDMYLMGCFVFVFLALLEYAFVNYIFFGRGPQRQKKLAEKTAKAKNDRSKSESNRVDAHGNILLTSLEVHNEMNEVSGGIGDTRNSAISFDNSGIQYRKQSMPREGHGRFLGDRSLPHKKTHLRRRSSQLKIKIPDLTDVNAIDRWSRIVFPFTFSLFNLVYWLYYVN
Sequence of α4β3γ2 GABAAR (P18507 40-475): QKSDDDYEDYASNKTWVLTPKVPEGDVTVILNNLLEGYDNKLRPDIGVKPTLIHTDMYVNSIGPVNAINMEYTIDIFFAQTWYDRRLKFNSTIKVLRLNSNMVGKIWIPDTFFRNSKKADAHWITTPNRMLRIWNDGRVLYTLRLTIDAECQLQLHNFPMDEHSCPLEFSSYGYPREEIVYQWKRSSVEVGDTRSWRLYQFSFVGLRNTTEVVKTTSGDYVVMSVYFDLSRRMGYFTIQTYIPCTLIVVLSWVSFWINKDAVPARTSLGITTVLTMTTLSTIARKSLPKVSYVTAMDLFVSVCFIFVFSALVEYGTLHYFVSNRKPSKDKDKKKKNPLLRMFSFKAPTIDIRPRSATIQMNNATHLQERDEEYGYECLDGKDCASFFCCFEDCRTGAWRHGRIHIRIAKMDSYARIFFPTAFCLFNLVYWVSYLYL

[7] = Metabolic stability in human S9 fraction; format: in vitro ADME; conditions: 1 hour incubation
[8] = Metabolic stability in mouse S9 fraction; format: in vitro ADME; conditions: 1 hour incubation
[9] = Blood concentration under repeated dosing / osmotic minipump in Ova S/C mice; format: in vivo, Balb/c mice
In short: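 Ova-sensitized/challenged Balb/c mice received test compound by surgically implanted osmotic minipump at 20 mg/kg/day for 7 days, or by two i.p. injections daily over the 5-day challenge period. Blood concentration was taken on the day of airway hyper-responsiveness measurement (day 28).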

Balb/c mice = experiment: Rotarod assay; format: in vivo, mouse; conditions: 10 minutes after injection, 15 rpm
Ova S/C Balb/c mice [10] = experiment: Airway hyper-responsiveness to methacholine; format: in vivo, mouse
In short: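 Male Balb/c mice were sensitized i.p. with 2 mg/kg/d ovalbumin in 2 mg alum on days 0, 7 and 14, then challenged intranasally with 1 mg/kg/d ovalbumin on days 23–27. Dosing was by i.p. injection 40 min before testing, or twice daily during challenge. The dexamethasone control was 4 mg/kg i.p. daily for 8 days. sRaw was measured versus aerosolized methacholine (mg/ml) in conscious mice (4-7/group, mean ± SEM).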

[11] = Stability in mouse plasma; format: in vitro ADME
[12] = test system: guinea pig tracheal rings; experiment: Guinea pig airway smooth muscle organ bath; format: cell-based; conditions: 100 μM, rings contracted with 1 μM substance P, compared to vehicle
Ova S/C Balb/c mice [13] = experiment: Airway eosinophilia; format: in vivo, mouse
Jurkat cells [14] = experiment: Automated patch-clamp electrophysiology for Jurkat cells; format: cell-based, human; conditions: in the presence of an EC3 concentration of GABA (0.3 μM)

NCCCC(=O)O [GABA, reference compound]
increase in [Ca2+]i (Jurkat cells [1]; 150 mM): fully suppressed | concentration able to reduce the [Ca2+]i levels (Jurkat cells [1]; Jurkat cells): ≥ 30 mM | IL-2 secretion (Jurkat cells [2]; 1 nM): ineffective | IL-2 secretion (Jurkat cells [2]; 100 nM): significantly reduced secretion of IL-2

CCOC(=O)c1ncn2c1[C@@H]1CCCN1C(=O)c1cc(OC)ccc1-2 [XHE-III-74EE]
Mouse liver microsomes % remaining after 1 hour ([3]; 1 hour incubation): 86.3 ± 0.3% | predicted half-life ([3]; mouse liver microsomes and S9 fraction): several hours | airway mucous metaplasia / mucin volume density (Ova S/C Balb/c mice [4]; 20 mg/kg i.p. injections daily for 5 days): did not significantly change airway mucous metaplasia | airway mucous metaplasia / mucin volume density (Ova S/C Balb/c mice [4]; 20 mg/kg/day via osmotic pump): no change in airway mucous metaplasia | mucin production (Ova S/C Balb/c mice [4]; acute, single i.p. injection for 40 minutes): did not change mucin production | extent of inhibition of PMA/PHA-induced increases in [Ca2+]i (Jurkat cells [1]; Jurkat cells, Fluo-4): partial inhibition | IC50 (Jurkat cells [1]; read-out: IC50, PMA/PHA-induced increase in [Ca2+]i, Jurkat cells, Fluo-4): 24.3 ± 9.8 nM | AUC in brain as % of the AUC in blood [5]: 79% | AUC in lung as % of the blood AUC [5]: 60% | Cmax in blood versus lung [5]: roughly two times higher in blood than in lung | Tmax in blood [5]: 10 min | Tmax in lung [5]: 3 min | half-life in brain [5]: 36.7 min | half-life in lung [5]: 17.6 min | human liver microsomes % remaining after 1 hour ([6]; 1 hour incubation): 99.2 ± 0.15% | predicted half-life ([6]; human liver microsomes and S9 fraction): several hours | IL-2 production (Jurkat cells [2]; under similar conditions, without supplemental GABA): did not reduce IL-2 production | reported activity at α6β3γ2 GABAAR (α6β3γ2 GABAAR): some activity | reported GABAAR subtype selectivity (α4β3γ2 GABAAR): subtype-selective | human S9 fraction % remaining after 1 hour [7]: 95.6 ± 0.3% | Mouse S9 fraction % remaining after 1 hour [8]: 98.4 ± 0.4% | blood concentration, continuous release by implanted minipumps ([9]; implanted minipumps (Discussion)): 27.2 ng/mL | constant blood concentration at the day of AHR measurement ([9]; implanted minipumps, 20 mg/kg/day for 7 days): 27.2 ± 2.7 ng/g | cmax ([9]; twice daily i.p. injection): 216 ng/mL | motor impairment on rotarod (Balb/c mice; 5 mg/kg i.p.): did not impair motorsensory coordination | motor impairment on rotarod (Balb/c mice; 40 mg/kg i.p.): did cause motor-impairing effects | methacholine-induced AHR (sRaw), words (Ova S/C Balb/c mice [10]; 20 mg/kg i.p. twice daily for 5 days): reduced methacholine-induced AHR | methacholine-induced AHR (sRaw), words (Ova S/C Balb/c mice [10]; osmotic pump, 20 mg/kg daily for 7 days): effective in reducing AHR at low concentrations of methacholine | methacholine-induced AHR (sRaw), words (Ova S/C Balb/c mice [10]; single i.p. 10 mg/kg, 40 minutes prior to analysis): did not alter AHR | methacholine-induced AHR (sRaw), words (Ova S/C Balb/c mice [10]; single i.p. 20 mg/kg, 40 minutes prior to analysis): did not alter AHR | Mouse plasma (stability; row prints no unit or time) ([11]; Table 1 of in vitro metabolic stability): 92.6 ± 0.2 | stability in blood plasma ([11]; at least one hour): stable in blood plasma | relaxation of airway smooth muscle contractile force [12]: induced active relaxation | airway eosinophilia (Ova S/C Balb/c mice [13]; 20 mg/kg twice i.p. injection daily for 5 days): not effective in reducing airway eosinophilia | airway eosinophilia (Ova S/C Balb/c mice [13]; 20 mg/kg via osmotic pump): no change in airway eosinophilia | airway eosinophilia (Ova S/C Balb/c mice [13]; acute, single i.p. injection 20 mg/kg for 40 minutes): not effective in reducing airway eosinophilia | GABA-induced current potentiation (Jurkat cells [14]): 734%

C[C@@H]1C[C@H]2[C@@H]3CCC4=CC(=O)C=C[C@]4(C)[C@@]3(F)[C@@H](O)C[C@]2(C)[C@@]1(O)C(=O)CO [dexamethasone, reference compound]
airway mucous metaplasia / mucin volume density (Ova S/C Balb/c mice [4]; single i.p. injection daily for 8 days, 4 mg/kg, p<0.01): significantly decreased mucous metaplasia | airway eosinophilia (Ova S/C Balb/c mice [13]; 4 mg/kg i.p. daily for 8 days): significantly decreased airway eosinophilia

CN1C(=O)CN=C(c2ccccc2)c2cc(Cl)ccc21 [diazepam, reference compound]
motor impairment on rotarod (Balb/c mice; 5 mg/kg i.p.): induced significant motor impairment
